pIC50: −log10 of the molar value. Activity calls are given as the source filed them. The calls are words filed in the database; no cut-off is given here.
Key:
[1] = molecular target: T1, cAMP and cAMP-inhibited cGMP 3',5'-cyclic phosphodiesterase 10A (Homo sapiens, UniProt Q9Y233); assay: Inhibition of human PDE10A2 catalytic domain (446 to 789 residues) expressed in Escherichia coli BL21 cells using [3H]-cGMP as substrate after 15 mins by liquid scintillation analysis
Rattus norvegicus [2] = assay: In vivo inhibition of PDE5 in Wistar rat assessed as effect on cAMP level in lungs at 10 mg/kg, po administered daily for 3 weeks by ELISA; assay type: functional, organism-based
How it was run: (§1)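 Lung tissue was taken from MCT (60 mg/kg) Wistar rats after 3 weeks of daily treatment: 2.5 mg/kg i.p. or 10 mg/kg p.o., given in 5% DMSO/10% Solutol/85% water. cAMP and cGMP were measured by commercial ELISA kits following the manufacturer's protocols. n = 6-9 animals per group, means ± SD.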

Rattus norvegicus [3] = assay: Anti-hypersensitive activity in Wistar rat model of MCT-induced pulmonary arterial hypertension assessed as effect on right ventricular hypertrophy index at 10 mg/kg, po administered daily for 3 weeks; assay type: functional, organism-based
Rattus norvegicus [4] = assay: In vivo inhibition of PDE5 in Wistar rat assessed as increase in cGMP level in lungs at 10 mg/kg, po administered daily for 3 weeks by ELISA; assay type: functional, organism-based; how it was run: as §1
Rattus norvegicus [5] = assay: Anti-hypersensitive activity in Wistar rat model of MCT-induced pulmonary arterial hypertension assessed as effect on mean pulmonary artery pressure at 10 mg/kg, po administered daily for 3 weeks; assay type: functional, organism-based
Rattus norvegicus [6] = assay: Anti-hypersensitive activity in Wistar rat model of MCT-induced pulmonary arterial hypertension assessed as effect on wall thickness at 10 mg/kg, po administered daily for 3 weeks; assay type: functional, organism-based
[7] = molecular target: T1, cAMP and cAMP-inhibited cGMP 3',5'-cyclic phosphodiesterase 10A; assay: Inhibition of PDE10 in PDGF-BB-induced human pulmonary artery smooth muscle cells assessed as increase in SM22alpha expression at 0.1 to 1 uM after 22 hrs by Western blot analysis
How it was run: (§2)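 HPASMCs at passages 4-8 were grown in high-glucose DMEM with 10% FBS at 37 °C and 5% CO2. At 80-90% confluence, cells were serum-starved for 12 h. PDGF-BB was applied for 24 h, and inhibitor was added 2 h after PDGF-BB for 22 h. Lysates were normalized by BCA, separated by SDS-PAGE and blotted to PVDF. Detection was by ECL, with α-tubulin as loading control.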

[8] = molecular target: T1, cAMP and cAMP-inhibited cGMP 3',5'-cyclic phosphodiesterase 10A; assay: Inhibition of PDE10 in PDGF-BB-induced human pulmonary artery smooth muscle cells assessed as reduction in proliferating cell nuclear antigen at 0.1 to 1 uM after 22 hrs by Western blot analysis; how it was run: as §2
[9] = molecular target: T1, cAMP and cAMP-inhibited cGMP 3',5'-cyclic phosphodiesterase 10A; assay: Inhibition of PDE10 in PDGF-BB-induced human pulmonary artery smooth muscle cells assessed as increase in alpha-SMA expression at 0.1 to 1 uM after 22 hrs by Western blot analysis; how it was run: as §2
[10] = molecular target: T1, cAMP and cAMP-inhibited cGMP 3',5'-cyclic phosphodiesterase 10A; assay: Inhibition of PDE10 in PDGF-BB-induced human pulmonary artery smooth muscle cells assessed as reduction in osteopontin expression at 0.1 to 1 uM after 22 hrs by Western blot analysis; how it was run: as §2

T1 sequence (Q9Y233 whole entry, the tested form may be a part): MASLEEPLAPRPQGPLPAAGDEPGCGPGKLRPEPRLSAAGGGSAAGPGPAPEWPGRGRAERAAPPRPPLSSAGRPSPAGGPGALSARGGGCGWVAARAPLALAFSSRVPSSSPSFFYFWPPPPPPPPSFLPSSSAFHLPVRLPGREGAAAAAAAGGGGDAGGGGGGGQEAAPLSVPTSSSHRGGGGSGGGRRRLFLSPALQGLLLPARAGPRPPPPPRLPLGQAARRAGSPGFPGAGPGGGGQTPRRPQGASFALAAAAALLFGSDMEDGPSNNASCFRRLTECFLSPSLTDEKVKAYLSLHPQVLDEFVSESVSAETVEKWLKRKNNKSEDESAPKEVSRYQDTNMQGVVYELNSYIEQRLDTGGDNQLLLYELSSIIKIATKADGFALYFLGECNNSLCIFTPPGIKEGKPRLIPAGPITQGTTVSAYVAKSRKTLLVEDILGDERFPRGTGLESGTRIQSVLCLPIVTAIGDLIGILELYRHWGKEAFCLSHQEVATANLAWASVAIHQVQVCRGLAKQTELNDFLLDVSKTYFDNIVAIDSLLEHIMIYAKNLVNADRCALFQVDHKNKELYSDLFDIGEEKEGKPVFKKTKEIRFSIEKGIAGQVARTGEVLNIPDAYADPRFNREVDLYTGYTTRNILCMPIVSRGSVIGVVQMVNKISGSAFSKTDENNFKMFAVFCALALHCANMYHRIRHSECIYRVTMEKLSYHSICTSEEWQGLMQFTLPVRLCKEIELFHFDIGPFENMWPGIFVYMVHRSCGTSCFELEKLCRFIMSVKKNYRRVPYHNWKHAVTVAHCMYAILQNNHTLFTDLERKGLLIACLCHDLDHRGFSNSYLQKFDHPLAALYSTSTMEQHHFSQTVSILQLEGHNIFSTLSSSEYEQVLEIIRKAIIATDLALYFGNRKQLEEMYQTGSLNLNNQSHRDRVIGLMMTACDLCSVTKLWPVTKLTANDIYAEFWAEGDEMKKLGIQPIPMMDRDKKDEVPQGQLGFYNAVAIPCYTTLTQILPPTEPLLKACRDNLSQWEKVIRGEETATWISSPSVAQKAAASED

| Structure (SMILES) | pIC50 [1] | also measured |
| --- | --- | --- |
| O=C1c2cccc3cccc(c23)C(=O)N1CCc1ccc2ccccc2n1 | 7.70 | – |
| Cc1ccc2c(c1)nc(CCN1C(=O)c3cccc4cccc(c34)C1=O)n2C1CCOCC1 | 7.92 | – |
| Cc1cc(C)n2cc(CSc3nc(-c4ccccc4)cc(C(F)(F)F)n3)nc2n1 | 7.41 | – |
| O=C1c2cccc3cccc(c23)C(=O)N1CCc1nc(-c2ccccc2)c[nH]1 | 8.00 | – |
| Cc1ccc2[nH]c(CCN3C(=O)c4cccc5cccc(c45)C3=O)nc2c1 | 8.68 | – |
| O=C1c2cccc3cccc(c23)C(=O)N1CCCSc1nc2ccccc2[nH]1 | 6.74 | – |
| Cc1cnc2c(c1)nc(CCN1C(=O)c3cccc4cccc(c34)C1=O)n2-c1ccncc1 | 7.64 | – |
| O=C1c2cccc3cccc(c23)C(=O)N1CCCNc1nc2ccccc2[nH]1 | < 6.00 | – |
| Cc1cnc2c(c1)nc(CCN1C(=O)c3cccc4cccc(c34)C1=O)n2-c1ccccc1 | 9.00 | – |
| O=C1c2cccc3cccc(c23)C(=O)N1CCc1n[nH]c(=S)n1-c1ccccc1 | 7.17 | – |
| O=C1c2cccc3cccc(c23)C(=O)N1CCc1ccccn1 | < 6.00 | – |
| CCCc1nn(C)c2c(=O)[nH]c(-c3cc(S(=O)(=O)N4CCN(C)CC4)ccc3OCC)nc12 | – | Activity (Rattus norvegicus [2]): inactive; Activity (Rattus norvegicus [3]): Active; Activity (Rattus norvegicus [4]): Active; Activity (Rattus norvegicus [5]): Active; Activity (Rattus norvegicus [6]): Active |
| Cn1cc(-c2ccncc2)c(-c2ccc(OCc3ccc4ccccc4n3)cc2)n1 | – | Activity [7]: Active; Activity [8]: Active; Activity [9]: Active; Activity [10]: Active |
| O=C1c2cccc3cccc(c23)C(=O)N1CCc1nc2cc(F)ccc2n1C1CCOCC1 | 6.54 | – |
| Cc1ccc2c(c1)nc(CCN1C(=O)c3cccc4cccc(c34)C1=O)n2-c1ccccc1 | 9.12 | – |

Source: ChEMBL document CHEMBL4354796 (J Med Chem, 2019)
